High-throughput results as filed in PubChem BioAssay.
NPY1 pot ag = NPY-Y1 receptor potentiators or agonists, primary screen, cell-based; 0.37% of 220,000 active; Neuropeptide Y receptor type 1 (Homo sapiens), P25929; NPY-Y1 expressing cells, potentiator/agonist activation; activation, % at 3.6 µM; in the data active = activation above about 33%, passing the limit was not always enough;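 also: cells stimulated with NPY at EC10 then isoproterenol at EC100; 0% = low agonist plus stimulus and 100% = saturating agonist plus stimulus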
INS promoter inh = inhibitors of insulin promoter-driven GFP, primary screen, imaging, TRM-6 cells, eGFP reporter, cell count; 0.9% of 130,000 active; inhibition, % at 2 µM; reporter expression induced with tamoxifen;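 active = inhibition above the mean plus 3 SD, with well images judged a real hit on visual review, cut at about 60% in these data, passing the limit was not always enough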
RAM network inh = inhibitors of the yeast RAM network, primary screen, dse1pr::URA3 reporter, 5-FOA selection | S. cerevisiae dse1pr::URA3 reporter, 5-FOA growth OD615, 2 d; analog-sensitive cbk1-as2 kinase mutant strain | inhibition, % at 50 µM | 1.8% of 190,000 active | AID 868, 2007;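 active = inhibition above a set limit, 3 SD over mean compound inhibition, cut at about 8.4% in these data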;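 also: 0% = DMSO-only wells with no growth and 100% = 10 µM 1-NA-PP1 full growth; inhibition rescues growth on 5-FOA so higher OD means more RAM inhibition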
NPY2 pot ag = NPY-Y2 potentiators or agonists, primary screen, cell-based; cells expressing NPY-Y2, potentiator/agonist read-out; activation, % at 3.6 µM; 0.45% of 220,000 active; AID 1359, 2008; in the data active = activation above about 27%;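 also: cells stimulated with NPY near EC25 plus isoproterenol at EC100; 0% = vehicle plus submaximal agonist and 100% = vehicle plus saturating agonist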
Target sequence (P49146 whole entry, looked up): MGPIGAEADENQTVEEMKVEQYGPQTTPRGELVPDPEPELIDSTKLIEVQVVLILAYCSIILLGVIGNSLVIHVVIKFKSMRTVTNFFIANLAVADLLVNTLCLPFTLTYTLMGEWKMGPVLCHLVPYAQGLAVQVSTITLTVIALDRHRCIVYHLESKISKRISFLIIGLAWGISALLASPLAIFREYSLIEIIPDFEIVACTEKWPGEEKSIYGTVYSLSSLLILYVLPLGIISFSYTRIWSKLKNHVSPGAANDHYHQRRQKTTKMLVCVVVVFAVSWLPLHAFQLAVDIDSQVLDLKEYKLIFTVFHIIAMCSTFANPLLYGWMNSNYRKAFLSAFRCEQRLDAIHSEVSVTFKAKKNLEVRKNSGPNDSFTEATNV
NPY Y2 blocker = NPY-Y2 receptor antagonists, primary screen, cell-based | NPY-Y2 expressing cells, antagonist mode | inhibition, % at 2.7 µM | 0.99% of 140,000 active | AID 793, 2007;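 also: 0% = vehicle with agonist challenge and 100% = reference antagonist with challenge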
NPY-Y1 antag = NPY-Y1 receptor antagonists, primary screen, cell-based; Neuropeptide Y receptor type 1 (Homo sapiens), P25929; HEK293-CNG Y1 cells, membrane potential fluorescence; NPY at EC95, then isoproterenol; inhibition, % at 3.6 µM; 1% of 200,000 active; AID 1040, 2008;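 active = inhibition above the campaign mean inhibition of all tested compounds plus 3 SD, cut at about 20% in these data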;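 also: 0% = DMSO wells given NPY plus isoproterenol and 100% = isoproterenol alone without NPY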
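System: HEK293 cells with Y1 receptor plus CNG channel / Probe or stimulus: NPY 25 nM then isoproterenol 1 µM plus Ro 20-1724 25 µM / Compound: one concentration, 3.6 µM, in 0.4% DMSO / Schedule: compound incubation 1 h at room temperature, readout 45 min post-stimulation / Measured by: membrane potential fluorescence / Read-out: % inhibition of NPY effect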
NPY1 antag conf = NPY-Y1 receptor antagonists, retest of hits, confirmation, HEK293-CNG cells, membrane potential fluorescence, triplicate. AID 1254, 2008. 21% of 1,200 active. shares compounds with NPY-Y1 antag. cAMP; NPY challenge against isoproterenol-raised cAMP. inhibition, % at 3.6 µM; in the data active = inhibition above about 20%;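 also: 0% = vehicle with agonist plus stimulus and 100% = stimulus alone without agonist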
NPY-Y2 antag ct = NPY-Y2 receptor antagonists, selectivity check, confirmation, counter-screen for NPY-Y1 antagonist project, HEK293-CNG cells, membrane potential fluorescence, triplicate | inhibition, % at 3.6 µM | shares compounds with NPY-Y1 antag | antagonism; cells given NPY, then isoproterenol | 28% of 1,200 active;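 also: 0% = DMSO with agonist challenge and 100% = reference antagonist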
The depositor's hits bear a star; i = inactive; . = no result given. Most compounds without a hit are left out; they make up all but 3.8% or so of the library. Rule as the data show it, unless noted: active = inhibition above about 17%; inactive = the rest.

SMILES | NPY1 pot ag | INS promoter inh | RAM network inh | NPY2 pot ag | NPY Y2 blocker | NPY-Y1 antag | NPY1 antag conf | NPY-Y2 antag ct
O=C(/C=C/c1ccccc1)NCCc1ccc2c(c1)OCCO2 | 11 | . | 0 | 4 | 11 | 5 | . | .
c1ccc(COc2ccccc2CNC23CC4CC(CC(C4)C2)C3)cc1 | -64 | -59 | 0 | -22 | . | 158* | 110* | 70*
Cc1ccc(Sc2nc3c(c(=O)[nH]c(=O)n3C)n2CCc2ccccc2)cc1 | 12 | . | 3 | -10 | 3 | 7 | . | .
C/C(CC(=O)NCc1ccco1)=N\NC(=O)CC#N | 4 | -21 | 2 | -6 | . | 6 | . | .
O=C(Nc1ccc(Cn2cccn2)cc1)c1ccc(COc2ccc(Br)cc2)cc1 | 22 | 22 | 2 | -13 | 7 | -1 | . | .
C=CCn1c(SCC(=O)Nc2sccc2C(N)=O)nc2ccccc2c1=O | -3 | 18 | 1 | 7 | 3 | 3 | . | .
O=C(COc1ccc(Br)cc1CNC1CCCCC1)NCCc1ccccc1 | 8 | . | -1 | 1 | . | 27* | 18 | 13
COc1ccc2[nH]c(C)c(CCNC(=S)Nc3ccc(C)cc3)c2c1 | 14 | -14 | 2 | 10 | . | -6 | . | .
Cc1c(Br)c([N+](=O)[O-])nn1CC(=O)N(C)Cc1ccccc1 | 18 | . | 1 | 20 | . | 3 | . | .
Cc1ccc(C(=O)c2cc([N+](=O)[O-])ccc2N2CCOCC2)c(C)c1 | -4 | -91 | 1 | -8 | 3 | 34* | 6 | 22*
CN(Cc1ccccc1)CC(O)COc1ccc(CNCc2ccc(Cl)s2)cc1 (stereo not given) | -34 | . | 2 | -24 | . | 29* | 20* | 30*
Cc1[nH]c2ccccc2c1/C=C/C(=O)c1ccncc1 | 18 | . | . | 11 | . | . | . | .
COc1ccc(C(=O)NC(=S)NCc2ccccc2)cc1 | -27 | 3 | 2 | -9 | 7 | 6 | . | .
CCc1ccc(OCC(=O)NC2CC(C)(C)NC(C)(C)C2)cc1 | -13 | . | 0 | 10 | . | -1 | . | .
O=C(OCC(=O)N1N=C(c2ccc(Cl)cc2)CC1c1ccco1)c1ccccc1O (stereo not given) | -3 | 42 | 2 | -7 | 11 | 22* | 6 | 9
CCc1nnc(NC(=O)c2ccc(S(=O)(=O)N3CCCCCC3)cc2)s1 | 8 | . | 5 | 3 | 0 | 61* | -4 | 0
COc1ccc(CSc2nc3ccccc3c(=O)n2CCCN2CCOCC2)cc1F | -35 | . | 2 | -22 | . | 28* | 14 | 14
Cc1ccccc1NC(=O)c1sc(Cl)nc1-c1ccccc1 | -2 | -37 | 0 | -4 | 4 | 1 | . | .
Cc1c(C(c2cc3c(cc2Br)OCO3)c2c(C)n(C)n(-c3ccccc3)c2=O)c(=O)n(-c2ccccc2)n1C | 13 | -233 | -1 | -15 | 6 | 29* | 3 | 8
Cc1ccc2cccc(SCC(=O)NCC#N)c2n1 | 16 | 24 | 0 | -5 | 1 | 2 | . | .
CCCCN(CC)CCCNC(=O)c1cn(CC)c2ccc(S(=O)(=O)N3CCc4ccccc4C3)cc2c1=O | -13 | . | 0 | -5 | . | 22* | 16 | 29*
CCOc1ccc(OCC)c(NC(=O)CN2CCN(c3cccc(C)c3)CC2)c1 | -9 | 12 | 1 | 3 | 3 | 0 | . | .
CCCCCCP(=O)(O)c1ccccc1 | -70 | -28 | 3 | -13 | 5 | -2 | . | .
Cc1ccccc1OCCNC(=O)/C=C/c1ccc([N+](=O)[O-])cc1 | -14 | . | 4 | -6 | 8 | 20* | 10 | 10
O=C(CCSc1nc(-c2ccc3c(c2)OCO3)cc(C(F)(F)F)n1)NCc1ccccc1 | -3 | 62 | 8 | 2 | 1 | 7 | . | .
SMILES | NPY1 pot ag | INS promoter inh | RAM network inh | NPY2 pot ag | NPY Y2 blocker | NPY-Y1 antag | NPY1 antag conf | NPY-Y2 antag ct
C=C(Cl)COc1ccc2c(CCCC)cc(=O)oc2c1 | -14 | 71 | 1 | -1 | 6 | 21* | 3 | 24*
Cc1nc2cc(N3CCCCC3)c(NC(=O)c3cccnc3)cc2c(=O)n1Cc1ccccc1 | -77 | 50 | 4 | -26 | 6 | 23* | 8 | 9
Clc1ccc(-c2nn3c(C4COc5ccccc5O4)nnc3s2)cc1 (stereo not given) | -12 | . | 5 | 2 | 11 | 25* | 15 | 13
O=C(CN1N=C(c2ccccc2)CCC1=O)NCc1ccco1 | -34 | -30 | 0 | 8 | 1 | -3 | . | .
CCOC(=O)c1cc(-c2cccs2)nc2c1c(C)nn2-c1ccccn1 | -27 | 29 | 1 | -22 | . | 62* | 47* | 22*
CCOC(=O)c1c(CSc2ccccc2)n(C)c2cc(Br)c(O)c(CN(C)C)c12 | -76 | . | . | -62 | . | . | . | .
CN(C)CC(=O)c1ccc(-c2ccccc2)cc1 | -22 | . | 1 | -4 | 3 | 20* | 2 | 7
C/C(=C/c1ccccc1)C(=O)N1CC(C)OC(C)C1 (stereo not given) | 20 | . | 1 | -3 | . | 3 | . | .
S=C(Nc1ccccc1)N1CCN(C(=S)c2ccccc2)CC1 | 6 | -47 | 0 | 4 | . | 3 | . | .
O=C(NNC(=S)NCc1ccccc1)c1ccc2c(c1)OCO2 | -13 | 50 | 1 | -19 | 7 | 10 | . | .
CC1(C)C2CCC1(C)C(OCC[N+](C)(C)CC(=O)OC1CCCCC1)C2 (stereo not given) | -47 | 23 | 1 | 2 | 2 | 24* | 10 | 14
COC(=O)Nc1ccc(S(=O)(=O)NCc2ccccn2)cc1 | 6 | -67 | 2 | 8 | . | 41* | 5 | 0
Cc1ccnc(N2CCN(C(=O)CSc3nc4ccccc4nc3N3CCC(C)CC3)CC2)c1 | -1 | . | 0 | -8 | . | 24* | 10 | 8
C/C=C(/C)C(=O)OC1c2c(ccc3ccc(=O)oc23)OC(C)(C)C1OC(=O)/C(C)=C\C (stereo not given) | -13 | . | 7 | -35 | . | 22* | 12 | 31*
Cc1ccc(/C=C/C(=O)Nc2ccc([N+](=O)[O-])cc2)o1 | 22 | -13 | 5 | -9 | 4 | 2 | . | .
CC(C)COCC(CN(Cc1ccccc1)c1ccccc1)N1CCCC1 (stereo not given) | -11 | . | . | -22 | . | 31* | 18 | 17
